Source: ChEMBL document CHEMBL5712908, “A genome-wide RNAi screen reveals essential therapeutic targets of breast cancer stem cells” (2019)
Blank lines part the entries; values can stand above or below the compound they belong to. Calls of active or inactive are those of the source. The rule behind the calls is not given here.

Key:
[1] = target: T1, Splicing factor 3B subunit 2 (Homo sapiens) (UniProt Q13435); test: Inhibition of SF3B2 in human S68 cells assessed as K-score by measuring ALDHbr cells by LSR2 cytometer; format: cell-based
T1 sequence (whole entry): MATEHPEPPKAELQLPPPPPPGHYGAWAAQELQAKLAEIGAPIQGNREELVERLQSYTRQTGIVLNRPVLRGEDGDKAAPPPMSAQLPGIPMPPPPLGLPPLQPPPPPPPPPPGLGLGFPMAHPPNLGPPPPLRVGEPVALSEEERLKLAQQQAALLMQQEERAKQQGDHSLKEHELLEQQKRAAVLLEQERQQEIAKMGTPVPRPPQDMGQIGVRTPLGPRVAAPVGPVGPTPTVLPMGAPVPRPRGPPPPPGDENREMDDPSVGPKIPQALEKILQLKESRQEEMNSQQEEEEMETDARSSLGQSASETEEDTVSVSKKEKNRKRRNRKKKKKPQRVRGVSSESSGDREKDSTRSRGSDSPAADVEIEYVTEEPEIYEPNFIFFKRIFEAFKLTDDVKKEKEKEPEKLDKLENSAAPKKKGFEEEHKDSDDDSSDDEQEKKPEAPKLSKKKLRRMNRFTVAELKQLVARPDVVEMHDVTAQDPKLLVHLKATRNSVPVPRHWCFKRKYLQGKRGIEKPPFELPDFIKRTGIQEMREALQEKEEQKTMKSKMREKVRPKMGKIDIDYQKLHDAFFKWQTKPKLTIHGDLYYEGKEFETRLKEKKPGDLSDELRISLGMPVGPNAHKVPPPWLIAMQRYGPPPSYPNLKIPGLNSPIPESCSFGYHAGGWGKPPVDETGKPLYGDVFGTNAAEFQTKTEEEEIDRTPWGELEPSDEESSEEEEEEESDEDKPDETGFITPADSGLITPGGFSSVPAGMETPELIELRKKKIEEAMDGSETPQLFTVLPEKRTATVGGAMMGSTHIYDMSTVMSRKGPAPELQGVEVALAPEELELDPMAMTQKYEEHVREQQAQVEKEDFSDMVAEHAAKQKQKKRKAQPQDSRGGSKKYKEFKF
Summary of the method: (§1)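 Cell lines exposed for 72 h in adherent culture to a range of concentrations centred on the MTS-derived IC50. ALDHbr proportion measured by ALDEFLUOR flow cytometry (LSR2). K-score is the linear regression coefficient, on log10-transformed doses, between the untreated condition and the dose predicted to give a 50% decrease or increase in ALDHbr proportion versus control.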

[2] = target: T1, Splicing factor 3B subunit 2 (Homo sapiens); test: Inhibition of SF3B2 in human BrCa-MZ-01 cells assessed as K-score by measuring ALDHbr cells by LSR2 cytometer; format: cell-based; summary of the method: as §1
[3] = target: T1, Splicing factor 3B subunit 2 (Homo sapiens); test: Inhibition of SF3B2 in human SUM159 cells assessed as K-score by measuring ALDHbr cells by LSR2 cytometer; format: cell-based; summary of the method: as §1
[4] = target: T1, Splicing factor 3B subunit 2 (Homo sapiens); test: Inhibition of SF3B2 in human SUM149 cells assessed as K-score by measuring ALDHbr cells by LSR2 cytometer; format: cell-based; summary of the method: as §1
[5] = target: T1, Splicing factor 3B subunit 2 (Homo sapiens); test: Inhibition of SF3B2 in human MDA-MB-436 cells assessed as K-score by measuring ALDHbr cells by LSR2 cytometer; format: cell-based; summary of the method: as §1
SUM149PT [6] = test: Anticancer activity against human SUM149 cells assessed as decrease in ALDHbr cells at 2 nM by LSR2 cytometer analysis; format: functional, cell-based
Summary of the method: (§2)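 Cells continuously exposed to drug for 72 h in adherent culture; single-cell suspensions stained with ALDEFLUOR kit and ALDH-high population measured by flow cytometry (LSR2) against a DEAB control. Residual ALDHbr proportion reported (n = 8), mean ± SD, Student's t-test.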

SUM-159-PT [7] = test: Anticancer activity against human SUM159 cells assessed as decrease in ALDHbr cells at 2 nM by LSR2 cytometer analysis; format: functional, cell-based; summary of the method: as §2
SUM149PT [8] = test: Anticancer activity against human SUM149 cells assessed as decrease primary tumor sphere formation at 2 nM incubated for 72 hrs by Extreme limiting dilution analysis; format: functional, cell-based
Summary of the method: (§3)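 Cells given drug (2 nM when combined with other agents) for 72 h in adherent culture, then plated as single cells in ultra-low attachment 96-well plates in serum-free mammary epithelium basal medium at 25/10/5/3/2/1 cells per well (18–36 wells per condition). Wells holding ≥1 sphere at 10 days scored positive. Sphere-forming frequency by extreme limiting dilution analysis, pairwise chi-square, n = 4.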

SUM-159-PT [9] = test: Anticancer activity against human SUM159 cells assessed as decrease primary tumor sphere formation at 2 nM incubated for 72 hrs by Extreme limiting dilution analysis; format: functional, cell-based; summary of the method: as §3
[10] = target: Histone acetyltransferase p300 (Homo sapiens) (UniProt Q09472); test: Inhibition of EP300 in human S68 cells assessed as K-score by measuring ALDHbr cells by LSR2 cytometer; format: cell-based
Summary of the method: (§4)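 Breast cancer lines exposed continuously for 72 h in adherent culture to a range of doses centred on the MTS-derived IC50 (72 h MTS, absorbance 540 nm). ALDHbr fraction measured by ALDEFLUOR flow cytometry (LSR2) with DEAB control. K-score = linear regression coefficient between untreated condition and the log10 dose at which ALDHbr proportion changes by 50% versus control.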

[11] = target: Histone acetyltransferase p300 (Homo sapiens) (UniProt Q09472); test: Inhibition of EP300 in human BrCa-MZ-01 cells assessed as K-score by measuring ALDHbr cells by LSR2 cytometer; format: cell-based; summary of the method: as §4
[12] = target: Histone acetyltransferase p300 (Homo sapiens) (UniProt Q09472); test: Inhibition of EP300 in human SUM159 cells assessed as K-score by measuring ALDHbr cells by LSR2 cytometer; format: cell-based; summary of the method: as §4
[13] = target: Histone acetyltransferase p300 (Homo sapiens) (UniProt Q09472); test: Inhibition of EP300 in human SUM149 cells assessed as K-score by measuring ALDHbr cells by LSR2 cytometer; format: cell-based; summary of the method: as §4
[14] = target: Histone acetyltransferase p300 (Homo sapiens) (UniProt Q09472); test: Inhibition of EP300 in human MDA-MB-436 cells assessed as K-score by measuring ALDHbr cells by LSR2 cytometer; format: cell-based; summary of the method: as §4
SUM149PT [15] = test: Anticancer activity against human SUM149 cells assessed as ALDHbr cells by LSR2 cytometer (reference value: 6.8%); format: functional; summary of the method: as §2
[16] = target: Histone-lysine N-methyltransferase EZH2 (Homo sapiens) (UniProt Q15910); test: Inhibition of EZH2 in human SUM159 cells assessed as increase in ALDHbr cells by LSR2 cytometer (reference value: 4.8%); format: cell-based; set-up: scale not given: the % may be the effect or the level left; conditions: dose 0.0 µM
Summary of the method: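 SUM159 cells exposed continuously for 72 h in adherent culture to graded doses centred on the IC50. ALDHbr proportion measured by ALDEFLUOR flow cytometry (LSR2) with DEAB as negative control; n = 10.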

[17] = Antitumor activity against human S68 cells assessed as K-score by measuring ALDHbr cells by LSR2 cytometer; format: functional; summary of the method: as §1
[18] = Antitumor activity against human BrCa-MZ-01 cells assessed as K-score by measuring ALDHbr cells by LSR2 cytometer; format: functional; summary of the method: as §1
SUM-159-PT [19] = test: Antitumor activity against human SUM159 cells assessed as K-score by measuring ALDHbr cells by LSR2 cytometer; format: functional; summary of the method: as §1
SUM149PT [20] = test: Antitumor activity against human SUM149 cells assessed as K-score by measuring ALDHbr cells by LSR2 cytometer; format: functional; summary of the method: as §1
MDA-MB-436 = test: Antitumor activity against human MDA-MB-436 cells assessed as K-score by measuring ALDHbr cells by LSR2 cytometer; format: functional; summary of the method: as §1
SUM-159-PT [21] = test: Anticancer activity against human SUM159 cells assessed as decrease in primary tumor sphere formation incubated for 72 hrs by Extreme limiting dilution analysis; format: functional, cell-based
Summary of the method: (§5)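 Cells drug-treated in adherent culture for 72 h, then plated as single cells in ultra-low attachment 96-well plates in serum-free mammary epithelium basal medium. Plating at 25/10/5/3/2/1 cells per well, 18–36 wells per condition. Wells with ≥1 sphere after 10 days scored positive. Secondary spheres were made by dissociating primary spheres. Frequency by ELDA; n = 4; pairwise chi-square test.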

SUM-159-PT [22] = test: Anticancer activity against human SUM159 cells assessed as decrease in secondary tumor sphere formation incubated for 72 hrs by Extreme limiting dilution analysis; format: functional, cell-based; summary of the method: as §5

Histone acetyltransferase p300 (Homo sapiens), sequence (Q09472 whole entry): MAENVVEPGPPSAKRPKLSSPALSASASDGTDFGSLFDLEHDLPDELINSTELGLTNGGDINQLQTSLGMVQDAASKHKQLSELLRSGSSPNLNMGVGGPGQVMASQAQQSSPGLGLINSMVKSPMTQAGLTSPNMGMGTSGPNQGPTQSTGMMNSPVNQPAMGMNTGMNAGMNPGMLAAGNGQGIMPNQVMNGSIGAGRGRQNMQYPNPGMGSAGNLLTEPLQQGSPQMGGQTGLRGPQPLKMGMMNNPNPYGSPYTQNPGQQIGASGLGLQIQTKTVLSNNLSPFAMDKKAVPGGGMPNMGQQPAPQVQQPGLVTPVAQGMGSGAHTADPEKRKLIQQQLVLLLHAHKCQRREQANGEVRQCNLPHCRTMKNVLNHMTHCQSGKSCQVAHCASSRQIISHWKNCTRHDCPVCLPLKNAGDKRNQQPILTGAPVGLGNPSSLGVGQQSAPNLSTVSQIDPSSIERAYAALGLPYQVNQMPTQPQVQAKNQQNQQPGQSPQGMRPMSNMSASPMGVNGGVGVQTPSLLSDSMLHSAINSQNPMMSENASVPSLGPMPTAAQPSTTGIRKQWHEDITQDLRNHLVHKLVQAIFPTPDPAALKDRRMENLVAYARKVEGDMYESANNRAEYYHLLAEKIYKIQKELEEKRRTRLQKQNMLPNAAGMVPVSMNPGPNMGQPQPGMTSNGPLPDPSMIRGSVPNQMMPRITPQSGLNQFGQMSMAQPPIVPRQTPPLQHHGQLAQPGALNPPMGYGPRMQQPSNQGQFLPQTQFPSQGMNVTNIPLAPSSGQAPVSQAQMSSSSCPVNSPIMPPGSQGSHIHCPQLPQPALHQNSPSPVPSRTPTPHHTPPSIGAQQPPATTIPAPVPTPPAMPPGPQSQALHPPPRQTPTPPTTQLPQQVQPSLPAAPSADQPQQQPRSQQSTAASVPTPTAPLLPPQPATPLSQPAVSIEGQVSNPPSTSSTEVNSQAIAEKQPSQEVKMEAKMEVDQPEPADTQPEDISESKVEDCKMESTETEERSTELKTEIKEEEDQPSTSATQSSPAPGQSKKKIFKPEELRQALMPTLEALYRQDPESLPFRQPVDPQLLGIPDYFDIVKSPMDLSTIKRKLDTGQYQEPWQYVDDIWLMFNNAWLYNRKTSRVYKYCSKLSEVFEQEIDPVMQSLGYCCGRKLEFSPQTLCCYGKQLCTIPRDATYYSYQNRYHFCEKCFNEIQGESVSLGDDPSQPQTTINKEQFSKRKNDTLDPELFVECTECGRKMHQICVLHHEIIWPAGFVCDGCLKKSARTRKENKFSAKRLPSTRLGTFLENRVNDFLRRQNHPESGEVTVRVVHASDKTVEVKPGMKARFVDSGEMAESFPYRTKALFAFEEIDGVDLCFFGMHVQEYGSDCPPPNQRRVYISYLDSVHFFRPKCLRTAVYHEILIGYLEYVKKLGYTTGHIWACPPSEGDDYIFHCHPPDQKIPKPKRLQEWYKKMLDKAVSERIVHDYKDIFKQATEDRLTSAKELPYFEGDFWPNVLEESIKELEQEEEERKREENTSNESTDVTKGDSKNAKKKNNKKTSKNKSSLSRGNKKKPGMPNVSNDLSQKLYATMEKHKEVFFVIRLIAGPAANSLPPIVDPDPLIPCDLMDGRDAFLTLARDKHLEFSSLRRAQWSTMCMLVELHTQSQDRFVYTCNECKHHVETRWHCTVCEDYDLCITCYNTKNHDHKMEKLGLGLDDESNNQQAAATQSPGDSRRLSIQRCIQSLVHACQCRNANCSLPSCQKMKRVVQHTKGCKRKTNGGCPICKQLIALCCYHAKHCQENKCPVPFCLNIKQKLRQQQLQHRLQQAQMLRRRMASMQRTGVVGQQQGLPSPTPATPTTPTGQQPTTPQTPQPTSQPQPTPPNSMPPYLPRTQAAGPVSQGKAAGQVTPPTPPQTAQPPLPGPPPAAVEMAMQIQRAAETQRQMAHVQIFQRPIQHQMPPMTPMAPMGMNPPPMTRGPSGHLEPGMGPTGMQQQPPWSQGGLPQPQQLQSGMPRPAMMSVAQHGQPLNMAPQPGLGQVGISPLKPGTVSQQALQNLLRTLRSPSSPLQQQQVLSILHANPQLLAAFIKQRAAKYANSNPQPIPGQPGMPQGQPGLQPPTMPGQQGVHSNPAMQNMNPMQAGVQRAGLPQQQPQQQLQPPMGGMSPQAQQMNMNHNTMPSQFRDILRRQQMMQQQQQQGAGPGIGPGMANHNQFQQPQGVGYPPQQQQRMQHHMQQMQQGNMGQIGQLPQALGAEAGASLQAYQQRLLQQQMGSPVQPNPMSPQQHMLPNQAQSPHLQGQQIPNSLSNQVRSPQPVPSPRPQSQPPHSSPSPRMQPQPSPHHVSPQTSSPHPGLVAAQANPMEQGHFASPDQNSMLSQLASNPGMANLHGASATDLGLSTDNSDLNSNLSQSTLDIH
Histone-lysine N-methyltransferase EZH2 (Homo sapiens), sequence (Q15910 whole entry, looked up): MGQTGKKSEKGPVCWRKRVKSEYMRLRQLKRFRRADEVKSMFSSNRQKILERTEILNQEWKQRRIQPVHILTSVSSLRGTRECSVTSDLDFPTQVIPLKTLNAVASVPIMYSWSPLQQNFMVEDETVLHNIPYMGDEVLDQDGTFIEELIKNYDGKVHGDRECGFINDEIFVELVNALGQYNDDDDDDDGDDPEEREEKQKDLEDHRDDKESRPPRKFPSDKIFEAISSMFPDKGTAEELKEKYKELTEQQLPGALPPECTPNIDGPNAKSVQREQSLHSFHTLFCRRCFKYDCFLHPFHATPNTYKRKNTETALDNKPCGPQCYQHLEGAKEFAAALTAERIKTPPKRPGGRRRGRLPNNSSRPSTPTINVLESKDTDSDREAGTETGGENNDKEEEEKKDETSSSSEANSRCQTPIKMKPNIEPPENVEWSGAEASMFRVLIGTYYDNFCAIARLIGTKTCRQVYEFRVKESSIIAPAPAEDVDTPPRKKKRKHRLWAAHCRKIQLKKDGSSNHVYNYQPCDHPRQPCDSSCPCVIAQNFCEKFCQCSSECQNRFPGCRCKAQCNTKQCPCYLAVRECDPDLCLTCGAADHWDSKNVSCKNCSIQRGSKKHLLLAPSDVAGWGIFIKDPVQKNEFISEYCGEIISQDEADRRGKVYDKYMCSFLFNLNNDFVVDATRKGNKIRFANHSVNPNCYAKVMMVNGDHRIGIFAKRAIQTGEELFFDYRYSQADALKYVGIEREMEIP

Structure (SMILES): CO[C@]1(C)C[C@@]2(CO2)[C@H](O)[C@@H](/C=C/C(C)=C/C[C@@H]2O[C@H](C)[C@H](NC(=O)/C=C\[C@H](C)OC(C)=O)C[C@@H]2C)O1
Activity [1]: -0.16
Activity [2]: 0.05
Activity [3]: 0.25
Activity [4]: -0.19
Activity [5]: -0.15

Structure (SMILES): CC(=O)O[C@@]12CO[C@@H]1C[C@H](O)[C@@]1(C)C(=O)[C@H](O)C3=C(C)[C@@H](OC(=O)[C@H](O)[C@@H](NC(=O)OC(C)(C)C)c4ccccc4)C[C@@](O)([C@@H](OC(=O)c4ccccc4)[C@H]21)C3(C)C
Activity (SUM149PT [6]): inactive
Activity (SUM-159-PT [7]): inactive
Activity (SUM149PT [8]): inactive
Activity (SUM-159-PT [9]): inactive

Activity [10]: 0.22
Activity [11]: 0.01
Activity [12]: 0.02
Activity [13]: 0.1
Activity [14]: 0.14
Structure (SMILES): CCC(=O)N1CCOc2c(cc(-c3ccc(OC)c(OC)c3)cc2OC[C@H]2CCCN(C)C2)C1

Activity [16]: 0.2%
Structure (SMILES): CCN(CC)c1ccc(C=O)cc1
Activity (SUM149PT [15]): 0.3%

Structure (SMILES): CCN(CC)CCCC(C)Nc1ccnc2cc(Cl)ccc12 (stereo not drawn) [CHLOROQUINE]
Activity [17]: -0.02
Activity [18]: -0.02
Activity (SUM-159-PT [19]): 0.04
Activity (SUM149PT [20]): -0.01
Activity (MDA-MB-436): -0.06

Structure (SMILES): CC#C[C@]1(O)CC[C@H]2[C@@H]3CCC4=CC(=O)CCC4=C3[C@@H](c3ccc(N(C)C)cc3)C[C@@]21C
Activity (SUM-159-PT [21]): Active
Activity (SUM-159-PT [22]): Active
